Experimental data from ChEMBL document CHEMBL4190227, “Syntheses, toxicities and anti-inflammation of H2S-donors based on non-steroidal anti-inflammatory drugs” (Eur J Med Chem, 2017).

Legend:
[1] = Drug degradation in phosphate buffer assessed as H2S release by measuring test compound half life at 40 uM measured every 5 mins in presence of TECP by UV-Vis spectrometry; assay type: physicochemical
Summary of the method: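 Sulfide release at 37.5 °C: donor (40 mM THF stock) added to pH 7.4 phosphate buffer with 1.0 mM TECP; aliquots taken every 5 min into methylene blue cocktail (zinc acetate, N,N-dimethyl-1,4-phenylenediamine, FeCl3 in HCl), A670 read 15 min later; H2S from Na2S calibration curve; concentration vs time curve; four independent experiments.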

Danio rerio [2] = organism: Danio rerio; test: Toxicity in AB zebrafish embryo assessed as embryonic spontaneous movement frequencies per minute at 1 to 20 uM measured at 24 hrs post fertilization by stereoscopic dissecting light microscopic analysis (reference value: 15 /min); assay type: organism-based; settings: in vivo
Summary of the method: (§1)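 AB embryos exposed from 4 to 24 hpf to compound (0.5–20 μM) or DMF vehicle (1:1000); ten embryos per group chosen randomly; spontaneous movement recorded under stereoscopic dissecting microscope, frequency per min counted at 24 hpf; three independent experiments, mean ± SD.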

Danio rerio [3] = organism: Danio rerio; test: Toxicity in AB zebrafish embryo assessed as increase in embryo malformation measured at 96 hrs post fertilization by stereoscopic dissecting light microscopic analysis; assay type: organism-based; settings: in vivo
Summary of the method: (§2)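 AB embryos exposed from 4 hpf through 96 hpf to compound or DMF vehicle (1:1000); malformations scored at 96 hpf under stereoscopic dissecting microscope; 100 embryos per group in three replicates; three independent experiments, mean ± SD.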

Danio rerio [4] = organism: Danio rerio; test: Toxicity in AB zebrafish embryo assessed as vitelline cyst at 0.5 uM measured at 96 hrs post fertilization by stereoscopic dissecting light microscopic analysis; assay type: organism-based; settings: in vivo; summary of the method: as §2
Danio rerio [5] = organism: Danio rerio; test: Toxicity in AB zebrafish embryo assessed as bent spine at 0.5 uM measured at 96 hrs post fertilization by stereoscopic dissecting light microscopic analysis; assay type: organism-based; settings: in vivo; summary of the method: as §2
[6] = Drug degradation in phosphate buffer assessed as H2S release by measuring test compound half life at 40 uM measured every 5 mins in presence of L-cysteine by UV-Vis spectrometry; assay type: physicochemical
Summary of the method: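 Sulfide release at 37.5 °C: donor (40 mM THF stock) added to pH 7.4 phosphate buffer with 1.0 mM L-cysteine; aliquots taken every 5 min into zinc acetate/N,N-dimethyl-1,4-phenylenediamine/FeCl3 in HCl, A670 read 15 min later; H2S quantified against Na2S standard curve (5–150 μM); release curve plotted vs time; four independent experiments.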

[7] = Toxicity in AB zebrafish embryo assessed as percentage of embryos alive at 10 uM measured at 120 hrs post fertilization by dissecting light microscopic analysis relative to DMF; assay type: organism-based, Danio rerio; settings: read-out: Activity
Summary of the method: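 Wild-type AB zebrafish embryos, collected within 1 h of lights-on and washed in E3 medium, were exposed one embryo per well in 200 μL test solution, with plates sealed against evaporation. There were 100 embryos per group, split into three replicate groups. Mortality was recorded at 24–168 hpf. DMF vehicle (1:1000) served as control. Results are mean ± SD of three replicates.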

Danio rerio [8] = organism: Danio rerio; test: Toxicity in AB zebrafish embryo assessed as reduction in embryonic spontaneous movement frequencies per minute up to 1 uM measured at 24 hrs post fertilization by stereoscopic dissecting light microscopic analysis; assay type: organism-based; settings: in vivo; summary of the method: as §1
Danio rerio [9] = organism: Danio rerio; test: Toxicity in AB zebrafish embryo assessed as embryonic spontaneous movement frequencies per minute at 20 uM measured at 24 hrs post fertilization by stereoscopic dissecting light microscopic analysis (reference value: 15.9 /min); assay type: organism-based; settings: in vivo; summary of the method: as §1
Danio rerio [10] = organism: Danio rerio; test: Toxicity in AB zebrafish embryo assessed as rate of embryo malformation at 0.5 to 20 uM measured at 96 hrs post fertilization by stereoscopic dissecting light microscopic analysis relative to DMF; assay type: organism-based; settings: in vivo; summary of the method: as §2
[11] = molecular target: T1, Nitric oxide synthase, inducible (Mus musculus) (UniProt P29477); test: Inhibition of iNOS in mouse RAW264.7 cells assessed as reduction in LPS-induced NO production at 50 uM administered for 24 hrs post LPS induction by Griess method relative to control; assay type: cell-based
T1 sequence (whole entry): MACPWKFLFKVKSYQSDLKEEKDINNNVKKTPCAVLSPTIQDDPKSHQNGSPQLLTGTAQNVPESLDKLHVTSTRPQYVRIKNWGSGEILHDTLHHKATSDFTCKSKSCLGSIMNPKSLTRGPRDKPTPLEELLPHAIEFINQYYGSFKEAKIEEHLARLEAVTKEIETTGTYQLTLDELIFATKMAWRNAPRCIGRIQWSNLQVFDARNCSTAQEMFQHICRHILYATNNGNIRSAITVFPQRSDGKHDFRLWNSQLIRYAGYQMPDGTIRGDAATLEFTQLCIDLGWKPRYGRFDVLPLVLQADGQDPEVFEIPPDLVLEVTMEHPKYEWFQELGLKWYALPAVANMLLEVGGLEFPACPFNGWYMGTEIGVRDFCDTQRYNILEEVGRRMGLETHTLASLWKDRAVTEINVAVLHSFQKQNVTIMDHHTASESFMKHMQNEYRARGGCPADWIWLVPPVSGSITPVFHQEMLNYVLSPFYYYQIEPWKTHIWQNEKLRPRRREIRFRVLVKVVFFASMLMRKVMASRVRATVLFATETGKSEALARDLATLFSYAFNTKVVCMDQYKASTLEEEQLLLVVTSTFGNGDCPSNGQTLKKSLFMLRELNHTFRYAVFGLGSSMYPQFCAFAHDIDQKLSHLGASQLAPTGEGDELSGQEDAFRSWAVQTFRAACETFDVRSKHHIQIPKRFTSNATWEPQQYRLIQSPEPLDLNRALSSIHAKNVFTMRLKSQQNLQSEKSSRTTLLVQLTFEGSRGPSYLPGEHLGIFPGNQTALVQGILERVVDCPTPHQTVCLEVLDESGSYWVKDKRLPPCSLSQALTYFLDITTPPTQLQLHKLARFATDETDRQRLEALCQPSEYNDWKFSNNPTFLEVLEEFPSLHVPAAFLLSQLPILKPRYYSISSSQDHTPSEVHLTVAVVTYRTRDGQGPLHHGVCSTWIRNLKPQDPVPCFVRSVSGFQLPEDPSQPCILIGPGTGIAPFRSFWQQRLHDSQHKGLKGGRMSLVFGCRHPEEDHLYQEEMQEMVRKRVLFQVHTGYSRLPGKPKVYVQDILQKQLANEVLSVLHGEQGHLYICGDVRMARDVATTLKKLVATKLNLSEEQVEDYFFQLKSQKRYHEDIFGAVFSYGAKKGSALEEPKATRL
Summary of the method: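 RAW264.7 cells stimulated with LPS 1 μg/mL for 4 h, then compound (10, 50, 100 μM) for 24 h; culture medium reacted with Griess reagents I and II, absorbance 570 nm; nitrite from sodium nitrite standard curve (0–100 μM in medium); four independent experiments, mean ± SD.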

RAW264.7 = test: Antiinflammatory activity in mouse RAW264.7 cells assessed as LPS-induced TNFalpha levels at 100 uM incubated for 24 hrs post LPS induction by ELISA relative to control; assay type: functional
Summary of the method: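 LPS (1 μg/mL) for 4 h, then compound at 10, 50, 100 μM for 24 h; cells lysed in RIPA, spun 12,000×g 10 min, protein normalised by BCA to 0.1 mg/mL; target (TNF-α, HO-1, IL-10 or COX-2) quantified by sandwich ELISA kit with mouse-specific polyclonal antibodies; four independent experiments.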

Compound: CC(C)Cc1ccc(C(C)C(=O)Oc2ccc(C(N)=S)cc2)cc1 (configuration not stated)
- half-life at 40 µM [1]: 20.1 min
- Activity (Danio rerio [2]): 11 min⁻¹
- Activity (Danio rerio [3]): Dose-dependent effect
- Activity (Danio rerio [4]): Toxic
- Activity (Danio rerio [5]): Toxic

Compound: CC(=O)Nc1ccc(OC(=O)CCCCC2CCSS2)cc1 (configuration not stated)
- half-life at 40 µM [6]: 14.1 min
- survival at 120 h, 10 µM [7]: 51%
- Activity (Danio rerio [8]): Non-Toxic
- Activity (Danio rerio [9]): 12.2 min⁻¹
- Activity (Danio rerio [10]): 3%
- inhibition [11]: 60%
- Activity (RAW264.7): 50%
